In ChEMBL document CHEMBL4118256, “Second Generation of Mannich Base-Type Derivatives with in Vivo Activity against Trypanosoma cruzi” (J Med Chem, 2018):

Tested on: Trypanosoma cruzi
Assay: Trypanocidal activity against Trypanosoma cruzi MHOM/Pe/2011/Arequipa DTU 5 epimastigotes after 48 hrs by resazurin dye based assay
Assay type: functional, organism-based
Settings: MHOM/Pe/2011/Arequipa DTU 5, 48 h
Outline: (§1)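 Exponential-phase epimastigotes were seeded at 5×10^5 mL^-1 with compounds at 100–0.2 µM (DMSO 0.01% v/v) at 28 °C. After 48 h, resazurin was added for another 24 h. SDS was then added and absorbance read at 570 and 600 nm.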

SMILES | IC50 [µM]
COc1ccccc1N1CCN(CCC(=O)c2ccc(F)cc2)CC1 | 58.3
COc1ccc(C(=O)CCN2CCN(c3ccc(C(F)(F)F)cc3)CC2)cc1OC | 59
O=C(CCN1CCN(c2ccc(C(F)(F)F)cc2)CC1)c1ccc(F)c(Br)c1 | 46.6
O=C(CCN1CCN(c2ccc(Cl)cc2)CC1)c1ccc(F)c(Br)c1 | 26.6
COc1ccc(C(=O)CCN2CCN(c3ccc(Cl)cc3)CC2)cc1OC | 90.3
O=C(CCN1CCN(c2ccc(C(F)(F)F)cc2)CC1)c1ccc(F)c(Cl)c1 | 21.6
O=C(CCN1CCN(c2ccc(Cl)cc2)CC1)c1ccc(C(F)(F)F)cc1 | 52.7
O=C(CCN1CCN(c2ccc(Cl)cc2)CC1)c1ccc(F)c(Cl)c1 | 45.5
COc1ccc(C(=O)CCN2CCN(c3ccc([N+](=O)[O-])cc3)CC2)cc1OC | 94.5

Tested on: Trypanosoma cruzi
Assay: Trypanocidal activity against Trypanosoma cruzi IRHOD/CO/2008/SN3 DTU 1 epimastigotes after 48 hrs by resazurin dye based assay
Assay type: functional, organism-based
Settings: IRHOD/CO/2008/SN3 DTU 1, 48 h
Outline: as §1

SMILES | IC50 [µM]
COc1ccccc1N1CCN(CCC(=O)c2ccc(F)cc2)CC1 | 40.5
COc1ccc(C(=O)CCN2CCN(c3ccc(C(F)(F)F)cc3)CC2)cc1OC | 27.8
O=C(CCN1CCN(c2ccc(C(F)(F)F)cc2)CC1)c1ccc(F)c(Br)c1 | 20.8
O=C(CCN1CCN(c2ccc(Cl)cc2)CC1)c1ccc(F)c(Br)c1 | 35.1
COc1ccc(C(=O)CCN2CCN(c3ccc(Cl)cc3)CC2)cc1OC | 43.9
O=C(CCN1CCN(c2ccc(C(F)(F)F)cc2)CC1)c1ccc(F)c(Cl)c1 | 45
O=C(CCN1CCN(c2ccc(Cl)cc2)CC1)c1ccc(C(F)(F)F)cc1 | 38.2
O=C(CCN1CCN(c2ccc(Cl)cc2)CC1)c1ccc(F)c(Cl)c1 | 29.5
COc1ccc(C(=O)CCN2CCN(c3ccc([N+](=O)[O-])cc3)CC2)cc1OC | 174

Tested on: Trypanosoma cruzi
Assay: Trypanocidal activity against Trypanosoma cruzi TINF/CH/1956/Tulahuen DTU 6 epimastigotes after 48 hrs by resazurin dye based assay
Assay type: functional, organism-based
Settings: TINF/CH/1956/Tulahuen DTU 6, 48 h
Outline: as §1

SMILES | IC50 [µM]
COc1ccccc1N1CCN(CCC(=O)c2ccc(F)cc2)CC1 | 45.6
COc1ccc(C(=O)CCN2CCN(c3ccc(C(F)(F)F)cc3)CC2)cc1OC | 33.9
O=C(CCN1CCN(c2ccc(C(F)(F)F)cc2)CC1)c1ccc(F)c(Br)c1 | 25.6
O=C(CCN1CCN(c2ccc(Cl)cc2)CC1)c1ccc(F)c(Br)c1 | 30.6
COc1ccc(C(=O)CCN2CCN(c3ccc(Cl)cc3)CC2)cc1OC | 36.6
O=C(CCN1CCN(c2ccc(C(F)(F)F)cc2)CC1)c1ccc(F)c(Cl)c1 | 29
O=C(CCN1CCN(c2ccc(Cl)cc2)CC1)c1ccc(C(F)(F)F)cc1 | 39.1
O=C(CCN1CCN(c2ccc(Cl)cc2)CC1)c1ccc(F)c(Cl)c1 | 29.1
COc1ccc(C(=O)CCN2CCN(c3ccc([N+](=O)[O-])cc3)CC2)cc1OC | 105

Tested on: Vero
Assay: Cytotoxicity against African green monkey Vero cells assessed as reduction in cell viability after 72 hrs by resazurin dye based assay
Settings: Chlorocebus sabaeus
Outline: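 Vero monkey kidney cells grown at 37 °C, 5 % CO2, in RPMI with 10 % heat-inactivated FBS. Seeded at 1.25 × 10^4 mL-1 with compound at 1000 to 1 µM (DMSO 0.01 % v/v). After 48 h, resazurin added for a further 24 h, then SDS. Absorbance read at 570/600 nm. IC50 from triplicates in four separate determinations.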

SMILES | IC50 [µM]
COc1ccccc1N1CCN(CCC(=O)c2ccc(F)cc2)CC1 | 24
COc1ccc(C(=O)CCN2CCN(c3ccc(C(F)(F)F)cc3)CC2)cc1OC | 242
O=C(CCN1CCN(c2ccc(C(F)(F)F)cc2)CC1)c1ccc(F)c(Br)c1 | 66.8
O=C(CCN1CCN(c2ccc(Cl)cc2)CC1)c1ccc(F)c(Br)c1 | 206
COc1ccc(C(=O)CCN2CCN(c3ccc(Cl)cc3)CC2)cc1OC | 185
O=C(CCN1CCN(c2ccc(C(F)(F)F)cc2)CC1)c1ccc(F)c(Cl)c1 | 74.5
O=C(CCN1CCN(c2ccc(Cl)cc2)CC1)c1ccc(C(F)(F)F)cc1 | 54.2
O=C(CCN1CCN(c2ccc(Cl)cc2)CC1)c1ccc(F)c(Cl)c1 | 114
COc1ccc(C(=O)CCN2CCN(c3ccc([N+](=O)[O-])cc3)CC2)cc1OC | 105

Tested on: not listed separately
Assay: Selectivity index, ratio of IC50 for African green monkey Vero cells to IC50 for Trypanosoma cruzi MHOM/Pe/2011/Arequipa DTU 5 epimastigotes
Assay type: toxicity
Settings: read-out: Ratio IC50
Outline: (§2)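 SI is Vero IC50 divided by the IC50 for the stated parasite form. For Vero cytotoxicity, cells were seeded at 1.25×10^4 mL^-1 with compounds at 1000–1 µM, incubated 48 h, then given resazurin for a further 24 h (72 h total), with absorbance read at 570/600 nm. Triplicate, four determinations.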

SMILES | selectivity ratio
COc1ccccc1N1CCN(CCC(=O)c2ccc(F)cc2)CC1 | 0.4
COc1ccc(C(=O)CCN2CCN(c3ccc(C(F)(F)F)cc3)CC2)cc1OC | 4.1
O=C(CCN1CCN(c2ccc(C(F)(F)F)cc2)CC1)c1ccc(F)c(Br)c1 | 1.4
O=C(CCN1CCN(c2ccc(Cl)cc2)CC1)c1ccc(F)c(Br)c1 | 7.7
COc1ccc(C(=O)CCN2CCN(c3ccc(Cl)cc3)CC2)cc1OC | 2.1
O=C(CCN1CCN(c2ccc(C(F)(F)F)cc2)CC1)c1ccc(F)c(Cl)c1 | 3.4
O=C(CCN1CCN(c2ccc(Cl)cc2)CC1)c1ccc(C(F)(F)F)cc1 | 1
O=C(CCN1CCN(c2ccc(Cl)cc2)CC1)c1ccc(F)c(Cl)c1 | 2.5
COc1ccc(C(=O)CCN2CCN(c3ccc([N+](=O)[O-])cc3)CC2)cc1OC | 1.1

Tested on: not listed separately
Assay: Selectivity index, ratio of IC50 for African green monkey Vero cells to IC50 for Trypanosoma cruzi IRHOD/CO/2008/SN3 DTU 1 epimastigotes
Assay type: toxicity
Settings: read-out: Ratio IC50
Outline: as §2

SMILES | selectivity ratio
COc1ccccc1N1CCN(CCC(=O)c2ccc(F)cc2)CC1 | 0.6
COc1ccc(C(=O)CCN2CCN(c3ccc(C(F)(F)F)cc3)CC2)cc1OC | 8.7
O=C(CCN1CCN(c2ccc(C(F)(F)F)cc2)CC1)c1ccc(F)c(Br)c1 | 3.2
O=C(CCN1CCN(c2ccc(Cl)cc2)CC1)c1ccc(F)c(Br)c1 | 5.9
COc1ccc(C(=O)CCN2CCN(c3ccc(Cl)cc3)CC2)cc1OC | 4.2
O=C(CCN1CCN(c2ccc(C(F)(F)F)cc2)CC1)c1ccc(F)c(Cl)c1 | 1.7
O=C(CCN1CCN(c2ccc(Cl)cc2)CC1)c1ccc(C(F)(F)F)cc1 | 1.4
O=C(CCN1CCN(c2ccc(Cl)cc2)CC1)c1ccc(F)c(Cl)c1 | 3.9
COc1ccc(C(=O)CCN2CCN(c3ccc([N+](=O)[O-])cc3)CC2)cc1OC | 0.6

Tested on: not listed separately
Assay: Selectivity index, ratio of IC50 for African green monkey Vero cells to IC50 for Trypanosoma cruzi TINF/CH/1956/Tulahuen DTU 6 epimastigotes
Assay type: toxicity
Settings: read-out: Ratio IC50
Outline: as §2

SMILES | selectivity ratio
COc1ccccc1N1CCN(CCC(=O)c2ccc(F)cc2)CC1 | 0.5
COc1ccc(C(=O)CCN2CCN(c3ccc(C(F)(F)F)cc3)CC2)cc1OC | 7.2
O=C(CCN1CCN(c2ccc(C(F)(F)F)cc2)CC1)c1ccc(F)c(Br)c1 | 2.6
O=C(CCN1CCN(c2ccc(Cl)cc2)CC1)c1ccc(F)c(Br)c1 | 6.7
COc1ccc(C(=O)CCN2CCN(c3ccc(Cl)cc3)CC2)cc1OC | 5.1
O=C(CCN1CCN(c2ccc(C(F)(F)F)cc2)CC1)c1ccc(F)c(Cl)c1 | 2.6
O=C(CCN1CCN(c2ccc(Cl)cc2)CC1)c1ccc(C(F)(F)F)cc1 | 1.4
O=C(CCN1CCN(c2ccc(Cl)cc2)CC1)c1ccc(F)c(Cl)c1 | 3.9
COc1ccc(C(=O)CCN2CCN(c3ccc([N+](=O)[O-])cc3)CC2)cc1OC | 1
